# Dynein transport = blocks dynein driven cargo transport along microtubules. z-score, hits read low. 220,000 tested, 0.47% active. 3617.4 mouse cells, GR-EGFP nuclear translocation imaging; test concentration mostly 20 µM; stimulated with dexamethasone, 1 µM; stronger effect = lower value;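 active = plate z-score of nuclear minus cytoplasmic receptor signal below a set negative limit, without overly bright fluorescence or cell loss, cut at about -3.5 in these data, passing the limit was not always enough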;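 also: z-score of nuclear minus cytoplasmic ring GR-EGFP intensity difference per well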
#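 Buffer or medium: tetracycline-free induction medium containing charcoal-stripped FBS / Reagent: dexamethasone agonist, 1.0 µM final, for 30 min / Technique: automated 10x imaging of fixed Hoechst-stained cells / Times: induction 48 h, compound 1 h, agonist 30 min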
# MEKK2 mut-MEK5 = signal of MEK5 binding to mutant human MEKK2 PB1 domain; bead flow cytometry, Alexa488-MEK5 binding to MEKK2 mutant; percent response, % at 10 µM; 290,000 tested, 0.35% active; AID 1530; in the data active = percent response above about 24%, passing the limit was not always enough
# MEKK2wt PB1 HTS = raises or lowers MEK5 binding to wildtype human MEKK2 PB1 domain | bead flow cytometry, Alexa488-MEK5 binding to MEKK2 WT; actives lie on both sides | binding response (% of control), % at 10 µM | Q9Y2U5 | 290,000 tested, 1.1% active; in the data active = binding response below about 67% or above about 130%
# B2AR ag = activates human beta-2 adrenergic receptor causing internalization; P07550; Am2.2-beta2AR cells, FAP receptor internalization, flow cytometry; response, % (concentration not given with the values); 340,000 tested, 0.43% active; AID 504454;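 active = response above a set limit, near 3 SD of response in nonfluorescent compounds, cut at about 42% in these data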
# ATG4B inhibitor = inhibitors of human ATG4B cysteine protease | Q9Y4P1 | ATG4B cleavage of LC3-PLA2, NBD-HPC fluorescence, 1 h | inhibition, % at 8.33 µM | 340,000 tested, 0.51% active | AID 504462; in the data active = inhibition above about 40%
# Target sequence (Q9Y4P1 whole entry, looked up): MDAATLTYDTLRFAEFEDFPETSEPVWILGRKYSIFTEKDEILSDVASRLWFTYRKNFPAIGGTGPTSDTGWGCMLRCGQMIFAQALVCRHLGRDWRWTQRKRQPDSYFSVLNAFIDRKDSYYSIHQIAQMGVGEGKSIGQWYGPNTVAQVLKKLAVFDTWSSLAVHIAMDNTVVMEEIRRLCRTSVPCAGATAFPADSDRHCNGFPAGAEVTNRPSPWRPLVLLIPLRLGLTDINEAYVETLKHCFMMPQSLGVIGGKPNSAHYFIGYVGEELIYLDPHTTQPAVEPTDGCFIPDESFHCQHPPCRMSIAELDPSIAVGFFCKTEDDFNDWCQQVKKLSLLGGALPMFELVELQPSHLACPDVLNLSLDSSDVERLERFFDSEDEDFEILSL
# MEKK3 PB1 HTS = raises or lowers MEK5 binding to the human MEKK3 PB1 domain; Q99759; bead-based flow cytometry, Alexa488-MEK5 binding to MEKK3; actives lie on both sides; 0 = blocked by unlabeled MEK5, 100 = vehicle; binding response (% of control), % at 10 µM; 290,000 tested, 1.4% active; AID 1529;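 active = binding response more than 3 SD above or below the average of its plate-row segment, actives on both sides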;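 also: Alexa488 bead fluorescence after subtracting the streptavidin-only scavenger bead signal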
# ATG4B conf = confirmation of human ATG4B inhibitors. inhibition, % at 8.33 µM. shares compounds with ATG4B inhibitor. 320 tested, 92% active. ATG4B protease fluorescent substrate cleavage assay; in the data active = inhibition above about 39%
# PLA2 ctr = inhibits human PLA2, flagging false ATG4B inhibitors; 1,600 tested, 66% active; inhibition, % at 8.33 µM; purified PLA2, NBD-C6-HPC fluorescence, 45 min; shares compounds with ATG4B inhibitor; in the data active = inhibition above about 50%
# Target sequence (P04054 whole entry, looked up): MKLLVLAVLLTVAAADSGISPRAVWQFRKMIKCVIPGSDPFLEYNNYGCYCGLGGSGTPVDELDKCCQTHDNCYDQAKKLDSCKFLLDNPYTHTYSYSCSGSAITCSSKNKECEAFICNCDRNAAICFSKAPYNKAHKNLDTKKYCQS
# * marks the source's active call; other numbers are inactive results; ? = inconclusive; . = not tested or not shown. In the library only some 2.9% were active in any assay of this set; here they are far more common.
SMILES,Dynein transport,MEKK2 mut-MEK5,MEKK2wt PB1 HTS,B2AR ag,ATG4B inhibitor,MEKK3 PB1 HTS,PLA2 ctr,others
C[C@@]12CCC=C[C@H]1[C@H](c1ccccc1Br)N(Cc1ccccc1)C2=O,.,.,.,7,48*,.,79*,
CCn1ccnc1CN(C)Cc1nc(CCC(C)C)no1,-0.23,-11,93,6,4,99,.,
Cc1ccc(-c2nnc(Nc3ccc(CC(N)=O)cc3)c3ccccc23)cc1,0.68,-21,?,10,97*,?,97*,
C#CCOCCOCCOCCNc1nc(N2CCOCC2)nc(N2CCN(C(=O)[C@H](Cc3cc4ccccc4[nH]3)n3cc([C@@H](N)C(C)CC)nn3)CC2)n1 (stereo partly drawn),0.93,11,126,0,-23,101,.,
Cn1c(SCC(=O)N/N=C/c2ccc([N+](=O)[O-])s2)nnc1-c1ccc(Cl)cc1,-1.3,-2,94,-5,-7,93,.,
COc1ccc(CCC(=O)OCC(=O)N2CCN(S(=O)(=O)c3ccc(C)cc3C)CC2)cc1,.,.,.,-7,-1,.,.,
O=C(O)CCn1cc(/C=C\C(=O)c2ccc(Cl)cc2)c(-c2cccc(Br)c2)n1,-1.7,-1,91,6,46*,78,45,ATG4B conf=69*
C/C(=N/Nc1ccc([N+](=O)[O-])cc1)c1c[nH]c2ccccc12,.,7,129,-139,46*,103,50,
Cc1sc(NC(=O)c2c(F)cccc2F)nc1-c1ccccc1,.,3,104,0,53*,99,67*,
O=C(O)C1CC=CCC1C(=O)Nc1ccc(Oc2ccc(Cl)cc2)cc1 (stereo not drawn),2.7,-4,91,1,-2,93,.,
CCc1c(C)nc(/N=C(/NC(=O)c2ccccc2)Nc2ccccc2OC)[nH]c1=O,0.47,.,.,.,.,.,.,
CN(C)c1cccc(C(=O)n2cc(C(=O)c3cc(F)ccc3O)cn2)c1,-0.58,5,101,6,51*,108,2,ATG4B conf=50*
Cc1cc(C)c2sc(N(CCCN(C)C)C(=O)c3ccc(S(=O)(=O)N(C)Cc4ccccc4)cc3)nc2c1,.,.,.,31,42*,.,49,
Nc1nc(SCc2nnc(SCC(=O)O)n2-c2ccccc2)nc2sc3c(c12)CCCC3,0.031,-10,92,14,46*,94,63*,
CCn1c(C(=O)N2CCc3ccccc3C2)cc2oc3ccccc3c21,-0.17,1,100,-5,43*,99,72*,
CC(CNC(=S)Nc1cc(F)cc(F)c1)CSc1ccc(Cl)cc1 (stereo not drawn),-0.9,1,105,5,46*,107,69*,
O=C(NC1CCCC1)C(c1ccccc1F)N(C(=O)c1csnn1)c1ccccc1 (stereo not drawn),.,-1,99,-4,-2,101,.,
O=P(O)(Cc1ccccc1)Cc1ccccc1,.,18,122,-5,0,118,.,
O=C(COC(=O)c1ccc(F)c(S(=O)(=O)N2CCOCC2)c1)NCCc1ccccc1,.,.,.,1,2,.,.,
COc1ccc(-c2ccc3c(c2)S(=O)(=O)c2cccc(C(=O)NCc4cccc(OC(F)(F)F)c4)c2C3=O)cc1OC,.,.,.,-3,70*,.,70*,
O=C(Nn1c(O)c(C=C2N=c3ccccc3=N2)sc1=S)c1ccc(Cl)cc1,0.31,.,.,4,4,.,.,
O=C(CSc1c2c(nc3ccc(Cl)cc13)CCCC2)NCCCN1CCOCC1,-1.4,-5,99,2,-1,96,.,
Oc1ccc(-c2csc(Nc3ccc4c(c3)OCO4)n2)c(O)c1,.,.,.,-28,42*,.,59*,
COc1ccc(C2OC(=O)c3ccccc3S2)cc1 (stereo not drawn),-0.035,3,100,-1,54*,102,54*,
O=C(O)c1cc([N+](=O)[O-])c(Sc2nc3ccccc3[nH]2)c([N+](=O)[O-])c1,.,8,108,-1,-2,106,.,
SMILES,Dynein transport,MEKK2 mut-MEK5,MEKK2wt PB1 HTS,B2AR ag,ATG4B inhibitor,MEKK3 PB1 HTS,PLA2 ctr,others
CC(C)(C)c1cc(-c2csc(Nc3ccccc3)[n+]2Cc2ccc(C(=O)O)cc2)cc(C(C)(C)C)c1O,-0.4,-9,85,30,46*,98,56*,
COc1ccc(C(=O)NC(=O)CSc2nc3nc(C)cc(C)n3n2)cc1,.,.,.,32,-4,.,.,
c1ccc(-n2nnc(-c3cccnc3)n2)cc1,-0.3,6,103,5,2,94,.,
O=c1/c(=C\c2cc([N+](=O)[O-])cc([N+](=O)[O-])c2O)sc2nc3ccccc3n12,-0.32,-1,103,-7,59*,110,69*,
CC(C)c1ccc(Nc2nc(NCc3ccco3)nc(N3CCOCC3)n2)cc1,-0.59,-5,99,13,41*,97,57*,
O=C1NC(=O)/C(=C/c2ccccc2Oc2ccc(Cl)cc2)S1,-0.4,3,108,6,48*,107,27,ATG4B conf=59*
COCCCn1c(C(=O)N2CC(C)OC(C)C2)cc2c(=O)n3ccccc3nc21 (stereo not drawn),.,1,104,-14,-8,98,.,
Cc1ccc(NC(=S)NCCSc2ccc(Cl)cc2)cc1,0.39,-9,100,2,8,97,.,
O=C(CNCCC1=CCCCC1)Nc1ccccc1N1CCCCC1,0.0013,2,114,-6,49*,100,53*,
COc1ccccc1NC(=O)C(C)OC(=O)CCNS(=O)(=O)c1cccc(C(F)(F)F)c1 (stereo not drawn),.,.,.,0,-11,.,.,
CCOC(=O)C1CCCN(C(=O)Nc2c(-c3ccccc3)noc2C)C1 (stereo not drawn),0.3,0,100,-2,9,104,.,
N#Cc1c(NC(=O)Cn2c(=O)oc3ccccc32)oc(-c2ccccc2)c1-c1ccccc1,0.79,1,101,5,50*,104,58*,
Nc1ccccc1C#Cc1ccc([N+](=O)[O-])cc1,.,.,.,10,-2,.,.,
CN1CCc2nc3sc(C(=O)C45CC6CC(CC(C6)C4)C5)c(N)c3cc2C1,-0.39,.,.,9,45*,.,-4,
C=CCN1C(=O)C(Cc2ccccc2Cl)SC1=Nc1ccc(C(=O)O)cc1 (stereo not drawn),-0.66,-2,100,5,55*,104,59*,
O=C(OCc1c(F)cccc1Cl)c1cnccn1,-0.089,1,110,4,-5,111,.,

# Screening results: PubChem BioAssay, several laboratories
